Entries after “also recorded” stand apart in the source; their conditions may differ. Where no end group is shown, it is not given here.
Test system: A549 cells
Assay: Cytotoxicity assay
Assay type: cell-based, human
Outline: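 A549 cells (ATCC) seeded in 96-well plates at 5 × 10^3 cells per mL, grown 24 h. Medium replaced with matched concentrations (up to 160 μg mL−1) of free drug or peptide-nanocage-encapsulated drug (pH 8.09). Nanocages were made by emulsifying drug in chloroform into 1 mM peptide/PBS pH 7.4. After 24 h, CCK-8 added for 3 h; OD 450 nm read. Viability = (ODtest − ODblank)/(ODcontrol − ODblank) × 100%.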

Molecule | cell survival rate (160 μg mL^−1, 24 h culture, CCK-8, OD 450 nm) | cytotoxicity (in words) (24 h culture, CCK-8)
CC(=O)O[C@H]1C(=O)[C@@]2(C)[C@H]([C@H](OC(=O)c3ccccc3)[C@]3(O)C[C@H](OC(=O)[C@H](O)[C@@H](NC(=O)c4ccccc4)c4ccccc4)C(C)=C1C3(C)C)[C@]1(OC(C)=O)CO[C@@H]1C[C@@H]2O [PTX, Paclitaxel, reference compound] | approximately 60% | –
GNNQQNYPKKPGNNQQNY [GSLP, GNNQQNY-PKKP-GNNQQNY] | – | not concentration-dependent toxic; also recorded: do not exhibit cytotoxicity

Source: paper PMC10126818 (RSC Advances, 2023)
